Assay outcomes from PubChem BioAssay.
Sampled rows, rich in hits. Any-hit rate of the full collection: about 2.2%.
Runt-SMMHC FRET = inhibitors of human RUNX1 Runt domain binding to CBFb-SMMHC | Q01196+Q13951 | Cerulean-Runt/Venus-CBFb-SMMHC FRET ratio 530/480, 1 h | inhibition, % at 20 µM | 0.74% of 220,000 active;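 active = mean inhibition across duplicate retests at 20 µM reaching about 50%, limit read from the data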;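 also: 0% = DMSO wells and 100% = wells with excess untagged CBFb-SMMHC; inhibitors lower the FRET ratio by blocking Runt binding to CBFb-SMMHC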
Runt-CBFb FRET = Runt domain-CBFb interaction inhibition; Q01196+Q13951; Cerulean-Runt/Venus-CBFb FRET ratio 530/480, 1 h; inhibition, % at 20 µM; 0.46% of 220,000 active; AID 1496;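 active = inhibition over about 50% at 20 µM in the single-dose screen, limit read from the data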;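 also: 0% = DMSO wells and 100% = excess unlabeled CBFb competitor control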
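Assay system: Cerulean-tagged RUNX1 Runt domain (FRET donor) fusion protein / Amount: 100 nM each of Venus-CBFb and Cerulean-Runt domain / Medium: Tris buffer pH 7.5 with salts and BSA / Also added: Venus-CBFb 100 nM / Schedule: 1 h complex formation plus 1 h compound treatment, room temperature / Signal: FRET fluorescence / Read-out: loss of energy transfer signal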
eIF4E 4G PPI = eIF4E/eIF4G interaction inhibition in translation initiation; inhibition, % at 21.7 µM; 0.37% of 220,000 active; TR-FRET eIF4E-eIF4GI(517-606) binding, 2 h; P63073+Q04637;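 active = inhibition above about 30%, limit read from the data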;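 also: 0% = full FRET control wells and 100% = background wells lacking eIF4GI fragment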
RanGTP-Impb inh = inhibitors of RanGTP-importin-beta interaction, primary screen, biochemical, FRET, CFP-Ran, YFP-importin-beta, homogeneous; AID 2216; 1.1% of 300,000 active; inhibition, % (test concentration not listed); cell-free CFP-Ran/YFP-importin-beta FRET ratio;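 active = more than half of the replicate wells show a fall in the fluorescence ratio signal beyond about 16%, limit read from the data, passing the limit was not always enough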;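 also: 0% = DMSO wells and 100% = Ran loaded with GDP instead of GTP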
PERK inhibitor = inhibitors of human PERK kinase; CHO PERK-DD fusion, SEAP luminescence translation reporter; Q9NZJ5; 0.17% of 220,000 active; AID 1416; inhibition, % at 5.6 µM;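 active = inhibition above the mean inhibition of all tested compounds plus 3 SD, set separately per screening campaign, cut at about 2.9% in these data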;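 also: PERK kinase domain activated by AP20187 dimerizer at 100 nM; 0% = DMSO with dimerizer and 100% = rapamycin at 8.4 µM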
Target sequence (Q9NZJ5 whole entry, looked up, the tested form may be a part): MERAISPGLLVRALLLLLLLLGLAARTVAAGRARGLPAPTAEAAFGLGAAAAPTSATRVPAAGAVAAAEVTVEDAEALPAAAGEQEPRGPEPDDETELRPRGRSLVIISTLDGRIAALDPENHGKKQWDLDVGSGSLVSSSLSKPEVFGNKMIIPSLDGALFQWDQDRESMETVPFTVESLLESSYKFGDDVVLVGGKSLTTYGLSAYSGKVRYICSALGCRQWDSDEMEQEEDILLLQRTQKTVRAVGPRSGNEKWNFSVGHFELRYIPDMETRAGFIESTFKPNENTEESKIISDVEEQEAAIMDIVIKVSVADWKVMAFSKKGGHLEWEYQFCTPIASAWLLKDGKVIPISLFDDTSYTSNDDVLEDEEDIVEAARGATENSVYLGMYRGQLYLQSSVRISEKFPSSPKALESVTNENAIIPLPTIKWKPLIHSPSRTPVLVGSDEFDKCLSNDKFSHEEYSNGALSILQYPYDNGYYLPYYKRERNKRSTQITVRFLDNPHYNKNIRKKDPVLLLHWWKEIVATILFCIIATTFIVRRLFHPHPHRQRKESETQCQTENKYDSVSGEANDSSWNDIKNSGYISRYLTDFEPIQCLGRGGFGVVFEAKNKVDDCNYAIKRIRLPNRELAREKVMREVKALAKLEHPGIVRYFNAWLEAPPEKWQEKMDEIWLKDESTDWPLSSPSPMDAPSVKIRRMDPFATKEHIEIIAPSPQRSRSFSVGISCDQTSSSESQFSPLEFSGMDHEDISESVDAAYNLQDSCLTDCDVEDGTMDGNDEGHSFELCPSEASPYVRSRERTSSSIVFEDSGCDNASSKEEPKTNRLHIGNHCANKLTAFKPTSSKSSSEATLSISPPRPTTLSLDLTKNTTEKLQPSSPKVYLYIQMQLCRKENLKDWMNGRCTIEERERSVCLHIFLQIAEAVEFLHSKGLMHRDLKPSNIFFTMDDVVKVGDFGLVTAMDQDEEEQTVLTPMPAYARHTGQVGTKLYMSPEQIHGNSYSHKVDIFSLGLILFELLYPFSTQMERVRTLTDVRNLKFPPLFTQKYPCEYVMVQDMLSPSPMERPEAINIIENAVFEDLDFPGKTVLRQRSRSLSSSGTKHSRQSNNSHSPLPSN
Hck-Nef inh = human Hck-Nef kinase inhibition | P08631 | Recombinant Hck-YEEI plus Nef, Z-Lyte FRET kinase assay | inhibition, % at 20 µM | 0.68% of 220,000 active | AID 463187;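 active = Hck-Nef kinase inhibition above about 50%, limit read from the data; inactive = inhibition below that limit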;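 also: 0% = DMSO with Hck plus Nef and 100% = Hck alone without Nef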
YIC counter = counter-screen for RanGTP-importin-beta inhibitors: YIC FRET probe; AID 435026; IC50, µM; 40% of 1,000 active; shares compounds with RanGTP-Impb inh; Purified YIC probe, intramolecular FRET ratio YFP/CFP;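 active = fitted half-maximal inhibitory concentration no more than tenfold above the top dose tested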
The depositor's hits bear a star; u = inconclusive; x = not tested or not shown.

SMILES	Runt-SMMHC FRET	Runt-CBFb FRET	eIF4E 4G PPI	RanGTP-Impb inh	PERK inhibitor	Hck-Nef inh	YIC counter
CCOC(=O)Cc1c(C)nc2c(-c3ccccc3)c(-c3ccccc3)[nH]n2c1=O	6	-1	-3	4	0	3	x
Cc1cc(Nc2ccccc2)nn1C(=O)c1ccccc1	-6	-2	12	18*	2	3	>50
CC(Nc1ccc(Br)cn1)c1cc(Cl)ccc1O (stereo not drawn)	2	1	3	-2	-1	6	x
CCc1nc(CNC(=O)C2CCC(=O)N(Cc3ccccc3F)C2)no1 (stereo not drawn)	x	x	x	1	x	x	x
O=C(Cn1c(=O)oc2cc(S(=O)(=O)N3CCOCC3)ccc21)N1CCc2ccccc2C1	0	2	-3	x	0	1	x
CC1(C)CCC(=O)C=C1Nc1ccc(F)c(Cl)c1	x	x	x	26*	x	x	>50
Clc1cccc(-c2ccc(C=Nc3ccc(N4CCOCC4)cc3)o2)c1Cl	-2	7	14	23*	-1	31	>50
CCOC(=O)C1(CC2CCCCO2)CCN(C(=O)Nc2ccc3c(c2)OCO3)CC1 (stereo not drawn)	4	1	2	22*	0	5	>50
CC(=O)c1cccc(OCC(=O)N(C)CC(=O)Nc2ccc(F)cc2)c1	2	-2	7	65*	1	3	>50
COc1ccc(C(=O)/C=C/Nc2cccc(C)n2)cc1OC	36	7	0	20*	-1	17	26*
O=C(COC(=O)c1ccc2c(c1)OCCO2)Nc1cc(S(=O)(=O)N2CCOCC2)ccc1Cl	-3	0	-2	1	1	-5	x
Cc1cccc(C)c1N1CCN(S(=O)(=O)c2ccc(F)cc2)CC1	-1	0	2	19*	1	3	>50
N#Cc1cc2c(=O)n3ccccc3nc2n(Cc2cccnc2)c1=O	x	x	x	74*	x	x	x
COc1ccc(C(=O)N/N=C/c2sc3ccccc3c2O)cc1	71	18	-8	8	1	4	x
CN(C(=O)c1cncc(Br)c1)C1C2CC3CC(C2)CC1C3 (stereo not drawn)	x	x	x	4	x	x	x
O=C(OCc1cccc2ccccc12)c1ccc2c(=O)[nH]c(CN3CCOCC3)nc2c1	-10	-1	-9	u	1	2	x
O=C(Cc1cc(=O)[nH][nH]1)N/N=C/c1cccc2ccccc12	3	-5	0	0	1	23	x
CCOC(=O)N1CCN(S(=O)(=O)c2ccc(C(=O)Nc3sc4c(c3C(=O)OC)CCN(C)C4)cc2)CC1	x	x	x	9	x	x	x
CCOC(=O)C1(Cc2ccc(Cl)cc2)CCN(C(=O)c2cc(C)nc(C)n2)CC1	2	-1	-1	8	-1	-2	x
COc1ccc(CCn2c(C)nc3ccccc3c2=O)cc1OC	-1	2	-2	23*	0	21	>50
CCn1cc(C(=O)Nc2ccc(-n3cnnn3)c(OC)c2)c(=O)c2ccc(C)nc21	23	-2	-40	u	0	-2	x
O=C(CN1CC(=O)Oc2ccccc21)NCc1ccco1	3	5	6	19*	1	2	>50
CC1=Nc2ccc(Br)cc2C(c2ccccc2)N1CC(=O)O (stereo not drawn)	1	-2	3	-1	0	19	x
COc1ccc(-n2c(N)c(C(=O)NCc3ccco3)c3nc4ccccc4nc32)cc1OC	15	0	-1	17*	0	13	33*
CCOCCCNC(=O)/C(C#N)=C/c1ccc(C)o1	0	-1	-2	4	1	15	x
Cc1c(C(=O)O)oc2ccc(S(=O)(=O)N3CCCCC3C(=O)O)cc12 (stereo not drawn)	-1	0	-1	-1	1	18	x
NS(=O)(=O)c1ccc(N=Nc2c[nH]c(=O)c(O)c2)cc1	9	15	7	28*	0	17	>50
CC1=Nc2ccccc2/C1=C\c1nc(-c2ccc(C(F)(F)F)cc2)oc1O	-75	-31	-6	-30	0	1	x
